Experimental data taken from ChEMBL document CHEMBL1149302, “Design, synthesis, and pharmacological characterization of novel, potent NMDA receptor antagonists” (J Med Chem, 2004).
Active and inactive are the calls of the source. No cut-off for these calls is given here.

Experiments:
[1] = molecular target: Metabotropic glutamate receptor 2 (Rattus norvegicus) (UniProt P31421); assay: Activity at rat mGluR2 expressed in CHO cells at 1 mM; assay type: cell-based
Outline: (§1)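 Rat mGluR1α, mGluR2, mGluR4a and mGluR5a each expressed in CHO cell lines. Compounds tested at 1 mM for both agonist and antagonist activity.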

[2] = molecular target: Metabotropic glutamate receptor 4 (Rattus norvegicus) (UniProt P31423); assay: Activity at rat mGluR4a expressed in CHO cells at 1 mM; assay type: cell-based; outline: as §1
Chain of Metabotropic glutamate receptor 4 (Rattus norvegicus) (P31423 whole entry): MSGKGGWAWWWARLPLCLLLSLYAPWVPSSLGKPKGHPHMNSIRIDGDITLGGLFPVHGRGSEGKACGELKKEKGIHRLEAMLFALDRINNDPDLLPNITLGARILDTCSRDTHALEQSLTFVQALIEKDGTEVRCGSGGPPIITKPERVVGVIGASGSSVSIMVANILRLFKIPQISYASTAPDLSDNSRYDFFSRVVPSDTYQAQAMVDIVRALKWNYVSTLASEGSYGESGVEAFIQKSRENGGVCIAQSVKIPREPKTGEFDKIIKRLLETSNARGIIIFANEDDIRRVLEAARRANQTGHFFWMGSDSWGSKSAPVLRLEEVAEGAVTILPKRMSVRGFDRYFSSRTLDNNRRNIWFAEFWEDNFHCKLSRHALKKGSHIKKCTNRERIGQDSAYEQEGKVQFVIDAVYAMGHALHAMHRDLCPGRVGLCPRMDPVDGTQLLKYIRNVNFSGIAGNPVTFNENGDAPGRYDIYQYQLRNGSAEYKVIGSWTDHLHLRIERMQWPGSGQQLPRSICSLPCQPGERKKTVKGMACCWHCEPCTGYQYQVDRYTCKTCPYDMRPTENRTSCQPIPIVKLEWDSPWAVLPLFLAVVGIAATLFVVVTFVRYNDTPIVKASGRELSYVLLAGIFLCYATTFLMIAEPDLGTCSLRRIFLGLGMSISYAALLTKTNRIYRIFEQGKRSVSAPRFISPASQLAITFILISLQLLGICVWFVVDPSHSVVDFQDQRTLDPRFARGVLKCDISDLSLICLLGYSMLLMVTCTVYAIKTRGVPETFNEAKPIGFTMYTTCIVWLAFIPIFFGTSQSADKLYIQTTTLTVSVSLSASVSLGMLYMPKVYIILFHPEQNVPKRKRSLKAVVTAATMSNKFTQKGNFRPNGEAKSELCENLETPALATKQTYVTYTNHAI

[3] = molecular target: Metabotropic glutamate receptor 1 (Rattus norvegicus) (UniProt P23385); assay: Activity at rat mGluR1 expressed in CHO cells at 1 mM; assay type: cell-based; outline: as §1
Chain of Metabotropic glutamate receptor 1 (Rattus norvegicus) (P23385 19-1199 limits assumed): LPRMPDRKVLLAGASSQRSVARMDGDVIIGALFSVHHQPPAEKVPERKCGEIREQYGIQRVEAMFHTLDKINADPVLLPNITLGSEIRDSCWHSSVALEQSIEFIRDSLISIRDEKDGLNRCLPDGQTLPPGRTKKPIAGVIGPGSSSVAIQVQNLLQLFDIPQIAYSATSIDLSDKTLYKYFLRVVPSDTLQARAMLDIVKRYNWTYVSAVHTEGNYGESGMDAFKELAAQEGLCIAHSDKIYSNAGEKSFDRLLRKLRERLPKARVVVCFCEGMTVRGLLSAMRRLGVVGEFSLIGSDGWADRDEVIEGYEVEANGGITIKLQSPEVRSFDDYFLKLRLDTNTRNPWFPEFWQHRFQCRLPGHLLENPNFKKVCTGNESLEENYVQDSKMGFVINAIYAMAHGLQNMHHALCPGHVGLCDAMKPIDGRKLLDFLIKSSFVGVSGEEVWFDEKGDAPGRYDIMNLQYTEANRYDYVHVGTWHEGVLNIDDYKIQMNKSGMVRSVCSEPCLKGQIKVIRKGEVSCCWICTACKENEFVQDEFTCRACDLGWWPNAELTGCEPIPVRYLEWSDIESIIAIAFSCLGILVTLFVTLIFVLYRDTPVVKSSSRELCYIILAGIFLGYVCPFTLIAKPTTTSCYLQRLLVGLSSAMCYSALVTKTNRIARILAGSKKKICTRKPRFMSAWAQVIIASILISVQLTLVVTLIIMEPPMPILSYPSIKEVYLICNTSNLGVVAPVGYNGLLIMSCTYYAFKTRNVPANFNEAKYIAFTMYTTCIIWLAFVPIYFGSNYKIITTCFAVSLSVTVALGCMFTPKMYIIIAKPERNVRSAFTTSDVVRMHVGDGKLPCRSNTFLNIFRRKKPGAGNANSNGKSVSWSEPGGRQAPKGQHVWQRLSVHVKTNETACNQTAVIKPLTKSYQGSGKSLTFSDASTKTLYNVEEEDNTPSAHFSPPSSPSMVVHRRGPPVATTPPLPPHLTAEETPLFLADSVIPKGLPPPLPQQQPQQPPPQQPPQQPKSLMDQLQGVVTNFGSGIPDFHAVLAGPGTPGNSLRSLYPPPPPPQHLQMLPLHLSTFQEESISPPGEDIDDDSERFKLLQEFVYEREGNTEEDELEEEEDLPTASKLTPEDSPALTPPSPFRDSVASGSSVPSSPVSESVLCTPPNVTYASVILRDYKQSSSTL

[4] = molecular target: Metabotropic glutamate receptor 5 (Rattus norvegicus) (UniProt P31424); assay: Activity at rat mGluR5a expressed in CHO cells at 1 mM; assay type: cell-based; outline: as §1
Chain of Metabotropic glutamate receptor 5 (Rattus norvegicus) (P31424 21-1203 limits assumed): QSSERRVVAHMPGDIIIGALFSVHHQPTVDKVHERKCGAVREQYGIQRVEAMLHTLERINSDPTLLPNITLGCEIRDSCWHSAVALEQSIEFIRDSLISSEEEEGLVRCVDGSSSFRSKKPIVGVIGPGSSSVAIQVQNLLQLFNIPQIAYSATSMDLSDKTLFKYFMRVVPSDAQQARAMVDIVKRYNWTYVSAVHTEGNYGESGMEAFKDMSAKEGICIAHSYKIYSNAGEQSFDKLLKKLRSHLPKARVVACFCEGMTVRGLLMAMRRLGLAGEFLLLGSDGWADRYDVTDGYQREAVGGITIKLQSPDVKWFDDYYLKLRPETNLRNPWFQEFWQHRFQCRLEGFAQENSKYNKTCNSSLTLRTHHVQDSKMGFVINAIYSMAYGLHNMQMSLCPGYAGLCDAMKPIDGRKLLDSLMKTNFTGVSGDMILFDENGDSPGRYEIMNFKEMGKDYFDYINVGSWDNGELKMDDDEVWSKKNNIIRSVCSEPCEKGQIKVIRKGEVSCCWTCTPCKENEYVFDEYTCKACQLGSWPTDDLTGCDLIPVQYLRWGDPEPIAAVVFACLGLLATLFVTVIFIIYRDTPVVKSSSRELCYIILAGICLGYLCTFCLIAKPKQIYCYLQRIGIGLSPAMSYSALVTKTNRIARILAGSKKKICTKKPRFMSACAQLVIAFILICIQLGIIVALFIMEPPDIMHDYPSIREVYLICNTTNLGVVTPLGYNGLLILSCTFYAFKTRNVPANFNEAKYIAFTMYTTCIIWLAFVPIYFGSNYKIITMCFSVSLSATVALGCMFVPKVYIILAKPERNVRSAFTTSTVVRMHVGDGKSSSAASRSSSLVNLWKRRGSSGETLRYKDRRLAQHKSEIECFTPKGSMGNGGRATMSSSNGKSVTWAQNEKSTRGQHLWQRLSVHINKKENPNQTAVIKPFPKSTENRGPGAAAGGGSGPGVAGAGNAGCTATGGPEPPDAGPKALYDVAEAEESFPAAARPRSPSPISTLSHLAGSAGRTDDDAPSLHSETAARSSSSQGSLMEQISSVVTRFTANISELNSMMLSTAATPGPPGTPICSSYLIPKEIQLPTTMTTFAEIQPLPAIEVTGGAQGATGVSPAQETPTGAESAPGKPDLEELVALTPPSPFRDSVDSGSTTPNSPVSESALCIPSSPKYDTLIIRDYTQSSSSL

[5] = Displacement of [3H]kainic acid from rat brain kainate receptor
Outline: (§2)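 Rat brain membranes prepared per Ransom and Stec with modifications. Radioligand binding with 5 nM [3H]AMPA, or 5 nM [3H]kainic acid in the absence of CaCl2. Bound radioactivity measured by scintillation counting. Racemates tested. Values are antilog of log mean of at least three experiments.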

[6] = molecular target: Glutamate NMDA receptor; assay: Displacement of [3H]CGP-39653 from rat brain NMDA receptor
Outline: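 Rat brain membranes prepared per Ransom and Stec with modifications. Binding with 2 nM [3H]CGP 39653, with bound radioactivity measured by scintillation counting. Racemates tested. Values are antilog of log mean of at least three experiments.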

[7] = Displacement of [3H]AMPA from rat cortex AMPA receptor; outline: as §2
[8] = system: Mus musculus; assay: Reduction of locomotor activity in DBA/2 mouse at 100 […], ip; assay type: functional, organism-based
[9] = system: Mus musculus; assay: Anticonvulsant activity in ip dosed DBA/2 mouse assessed as inhibition of tonic extension seizures; assay type: functional; details: DBA/2, ip
Outline: (§3)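 Male DBA/2 mice (6-12 g, 22-26 days old) dosed ip in 100 μL/10 g. Compounds dissolved in 0.1 mM NaOH and brought to pH 7.3-7.7 with phosphate buffer; vehicle water. 45 min after dosing, a 110 dB bell sounded for 60 s or until clonic seizure onset. Seizure scoring: wild running 1, clonus 2, tonic extension 3, respiratory arrest 4. ED50 reported in μmol/kg.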

[10] = Activity at NMDA receptor in rat corticle slice assessed as antagonism of 10 uM NMDA-induced response; assay type: functional
Outline: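 Modified rat cortical wedge preparation; depolarizing responses induced by NMDA (10 μM) recorded and antagonism measured. Racemates tested. Values are antilog of the log mean of at least three individual experiments, with ±SEM on a logarithmic distribution.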

[11] = system: Mus musculus; assay: Induction of sedation in DBA/2 mouse at 100 […], ip; assay type: functional, organism-based
[12] = organism: Rattus norvegicus; assay: Activity at AMPA receptor in rat cortical slice assessed as antagonism of 5 uM AMPA-induced response; assay type: functional
[13] = system: Mus musculus; assay: Anticonvulsant activity in ip dosed DBA/2 mouse assessed as inhibition of clonic seizures; assay type: functional; details: DBA/2, ip; outline: as §3
[14] = organism: Rattus norvegicus; assay: Activity at Kainate receptor in rat cortical slice assessed as antagonism of 5 uM kainic acid-induced response; assay type: functional
[15] = molecular target: Glutamate NMDA receptor; assay: Displacement of [3H]CPP from rat brain NMDA receptor

Chain of Metabotropic glutamate receptor 2 (Rattus norvegicus) (P31421 19-872 limits assumed): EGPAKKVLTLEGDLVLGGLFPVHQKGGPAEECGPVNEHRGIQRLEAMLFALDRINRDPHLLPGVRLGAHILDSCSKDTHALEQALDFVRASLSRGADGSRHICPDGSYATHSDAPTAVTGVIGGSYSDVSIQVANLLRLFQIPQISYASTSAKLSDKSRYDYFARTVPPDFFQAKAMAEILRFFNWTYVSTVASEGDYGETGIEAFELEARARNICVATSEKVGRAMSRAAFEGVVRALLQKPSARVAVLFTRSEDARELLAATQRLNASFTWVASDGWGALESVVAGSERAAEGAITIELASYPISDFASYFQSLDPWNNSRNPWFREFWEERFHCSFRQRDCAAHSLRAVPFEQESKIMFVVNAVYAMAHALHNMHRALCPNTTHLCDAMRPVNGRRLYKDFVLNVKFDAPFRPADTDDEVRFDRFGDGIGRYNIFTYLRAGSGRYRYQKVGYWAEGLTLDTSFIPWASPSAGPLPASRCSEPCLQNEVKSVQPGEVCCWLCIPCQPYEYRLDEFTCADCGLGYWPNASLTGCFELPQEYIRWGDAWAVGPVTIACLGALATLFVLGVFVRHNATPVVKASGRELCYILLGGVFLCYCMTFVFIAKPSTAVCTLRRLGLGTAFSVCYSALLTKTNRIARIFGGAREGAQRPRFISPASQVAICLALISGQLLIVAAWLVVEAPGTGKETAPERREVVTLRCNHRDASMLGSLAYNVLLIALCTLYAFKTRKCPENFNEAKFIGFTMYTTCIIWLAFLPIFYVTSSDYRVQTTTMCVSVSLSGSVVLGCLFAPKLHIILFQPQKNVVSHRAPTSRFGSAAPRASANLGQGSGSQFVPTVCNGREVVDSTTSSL

For `CC1(C)ON=C(C(=O)O)[C@H]1C[C@@H](N)C(=O)O` (relative stereo), the Activity [1] was “inactive”, the Activity [2] was “inactive” and the Activity [3] was “inactive”. For the same molecule, the Activity [4] was “inactive”, the IC50 [5] was greater than 100 µM and the Ki [6] was greater than 100 µM. It also gave an IC50 [7] greater than 100 µM.
For `CC1(C)ON=C(C(=O)O)[C@H]1C[C@H](N)C(=O)O` (relative stereo), the Activity [1] was “inactive”, the Activity [2] was “inactive” and the Activity [3] was “inactive”. The Activity [4] was “inactive”, the IC50 [5] was greater than 100 µM and the Ki [6] was 79 µM. For the same molecule, the IC50 [7] was 12 µM.
For `N[C@@H](C[C@@H]1CC(C(=O)O)=NO1)C(=O)O` (relative stereo), the Activity [1] was “inactive”, the Activity [2] was “inactive” and the Activity [3] was “inactive”. For the same molecule, the Activity [8] was “Active”, the ED50 [9] was 13.9 µmol/kg and the Activity [4] was “inactive”. The IC50 [10] was 14.2 µM, the Activity [11] was “Active” and the Activity [12] was “inactive”. The IC50 [5] was greater than 100 µM, the Ki [6] was 0.21 µM and the ED50 [13] was 17.9 µmol/kg. The Activity [14] was “inactive” and the IC50 [7] was greater than 100 µM.
With `N[C@H](C[C@@H]1CC(C(=O)O)=NO1)C(=O)O` (relative stereo) the Activity [1] was “inactive”, the Activity [2] was “inactive” and the Activity [3] was “inactive”. For the same molecule, the ED50 [9] was 19.7 µmol/kg, the Activity [4] was “inactive” and the IC50 [5] was greater than 100 µM. The Ki [6] was 0.96 µM, the ED50 [13] was 29.9 µmol/kg and the IC50 [7] was greater than 100 µM.
`N[C@@]1(C(=O)O)C[C@@H]2ON=C(C(=O)O)[C@@H]2C1` (racemic) showed an ED50 [9] of 22 µmol/kg, an IC50 [5] greater than 100 µM and a Ki [6] of 0.37 µM. The ED50 [13] was 28 µmol/kg and the IC50 [7] was greater than 100 µM.
With `O=C(O)C1CN(C/C=C/P(=O)(O)O)CCN1` (single isomer, unassigned; (-)) the ED50 [9] was 1.3 µmol/kg, the ED50 [13] was 3.5 µmol/kg and the Ki [15] was 0.04 µM.
`O=C1NC(=O)C(c2ccccc2)(c2ccccc2)N1` [PHENYTOIN] gave an ED50 [9] of 7.3 µmol/kg and an ED50 [13] of 9.1 µmol/kg.
